This is an account of results in ChEMBL document CHEMBL1782055, “2,3-dideoxy hex-2-enopyranosid-4-uloses as promising new anti-tubercular agents: design, synthesis, biological evaluation and SAR studies” (Eur J Med Chem, 2011).

Values after ≈ are worked out from the molar mass of the structure shown. Active and inactive are the calls of the source. No cut-off for these calls is given here.

In data set [1] the test system is Mycobacterium tuberculosis. Put plainly: Antitubercular activity against Mycobacterium tuberculosis H37Rv after 24 hrs by BACTEC radiometric susceptibility assay. Format: functional. The method in brief:
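BACTEC radiometric assay in 7H12 (12B) medium with 14C-palmitic acid as substrate; 14CO2 output read daily as Growth Index (GI) at 37 °C ± 1 °C. H37Rv inoculum grown in 12B vial to GI around 300. Compounds dissolved in DMSO. Control vial held 1:100 diluted bacterial suspension. Reading continued until control GI reached 30 or more. Daily change in GI compared with control to set susceptibility and MIC.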

The nature of data set [2]: Cytotoxicity against african green monkey Vero cells after 24 hrs by resazurin assay. It is filed as cell-based. Conditions: chlorocebus sabaeus. The method in brief:
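Vero cells (ATCC CCL-81) seeded overnight at 1 × 10⁴–[…] cells/well in RPMI with 10% heat-inactivated FBS, 37 °C, 5% CO2. Exposed in triplicate to serial dilutions, 100 to 1.56 µg/mL. Resazurin (0.1%) added for 4–5 h. Read visually (purple to pink or colourless) and by fluorescence, excitation 530 nm, emission 590 nm.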

Data set [3] can be described thus: Selectivity index, ratio of CC50 for african green monkey Vero cells to MIC for Mycobacterium tuberculosis H37Rv. Format: functional.
Data set [4] relates to Mycobacterium tuberculosis. In words: Antitubercular activity against Mycobacterium tuberculosis H37Rv at 50 ug/mL after 24 hrs by BACTEC radiometric susceptibility assay. Format: functional, organism-based.
Data set [5] has as its system Mycobacterium tuberculosis. In words: Antitubercular activity against Mycobacterium tuberculosis H37Rv infected in mouse J774A.1 cells assessed as growth index at 2 times MIC after 8 days by BACTEC radiometric susceptibility assay. It is filed as functional. The method in brief: (§1)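 J774A.1 murine macrophages infected with H37Rv (grown in 7H9 with BSA, dextrose, catalase, washed in serum-free RPMI) at MOI 1:20 for 6 h, 37 °C, 5% CO2. Seeded in triplicate, 5 × 10⁵ cells/well. Daily medium change with complete RPMI containing compound at 1× or 2× MIC. Cells lysed with 0.05% SDS on day 0 and day 6. Lysates inoculated into BACTEC vials, GI followed over 8 days.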

Data set [6] deals with Mycobacterium tuberculosis. Put plainly: Antitubercular activity against drug-sensitive Mycobacterium tuberculosis 2280 after 24 hrs by BACTEC radiometric susceptibility assay. Format: functional. Conditions: Mycobacterium tuberculosis, 2280, 24 h.
Data set [7] concerns Mycobacterium tuberculosis. Put plainly: Antitubercular activity against Mycobacterium tuberculosis H37Rv infected in mouse J774A.1 cells assessed as growth index at MIC after 8 days by BACTEC radiometric susceptibility assay. It is filed as functional. The method, boiled down:
as §1

Data set [8] concerns Mycobacterium tuberculosis. In words: Antitubercular activity against Mycobacterium tuberculosis H37Rv at 25 ug/mL after 24 hrs by BACTEC radiometric susceptibility assay. Format: functional, organism-based.

In turn, `CC(C)CO[C@@H]1C=CC(=O)[C@@H](CO)O1` returned an MIC in data set [1] of 12.5 µg/mL (≈ 62.4 µM).

On to `CCCCCO[C@@H]1C=CC(=O)[C@@H](COC(=O)C(C)(C)C)O1`, for which, in data set [2], the CC50 at 24 h was 7.38 µM. In data set [1], this compound displayed an MIC of 1.56 µg/mL (≈ 5.23 µM). For the same compound, in data set [3], the “Selectivity Index” value was determined as 1.41.

As for `CC(C)CCO[C@@H]1C=C([C@H](O)c2ccc(C#N)cc2)C(=O)[C@@H](COC(=O)C(C)(C)C)O1`, the MIC in data set [1] was found to be 6.25 µg/mL (≈ 14.6 µM).

For the compound `CC(C)CCO[C@@H]1C=CC(=O)[C@@H](CO)O1`, it took 6.25 µg/mL (≈ 29.2 µM) to inhibit growth in data set [1] (MIC).

Compound `CN[C@@H]1[C@H](O[C@H]2[C@H](O[C@H]3[C@H](O)[C@@H](O)[C@H](N=C(N)N)[C@@H](O)[C@@H]3N=C(N)N)O[C@@H](C)[C@]2(O)C=O)O[C@@H](CO)[C@H](O)[C@H]1O` [STREPTOMYCIN] displayed an MIC in data set [1] of 6 µg/mL (≈ 10.3 µM).

Turning to `CO[C@H]1/C=C/O[C@@]2(C)Oc3c(C)c(O)c4c(O)c(c(/C=N/N5CCN(C)CC5)c(O)c4c3C2=O)NC(=O)/C(C)=C\C=C\[C@H](C)[C@H](O)[C@@H](C)[C@@H](O)[C@@H](C)[C@H](OC(C)=O)[C@@H]1C` [RIFAMPIN], the MIC in data set [1] amounted to 2 µg/mL (≈ 2.43 µM).

In data set [1], `CC(C)CCO[C@@H]1C=CC(=O)[C@@H](CO[Si](C)(C)C(C)(C)C)O1` returned an MIC of 12.5 µg/mL (≈ 38 µM).

In data set [2], `CC(C)(C)C(=O)OC[C@H]1O[C@H](OCC2CC2)C=CC1=O` had a CC50 at 24 h of 77.2 µM. For the same compound, 3.12 µg/mL (≈ 11.1 µM) was the least that counted as inhibitory in data set [1] (MIC). Also, the “Selectivity Index” value in data set [3] came to 6.96.

Compound `CCCCCCCCCCO[C@@H]1C=C([C@H](O)c2ccc(C#N)cc2)C(=O)[C@@H](COC(=O)C(C)(C)C)O1` yielded an MIC in data set [1] of 12.5 µg/mL (≈ 25 µM).

As to `CCCCCCO[C@@H]1C=CC(=O)[C@@H](COC(=O)C(C)(C)C)O1`, the CC50 at 24 h in data set [2] amounted to 4.8 µM. Also, the lowest concentration to inhibit growth in data set [1] (MIC) was 3.12 µg/mL (≈ 10 µM). For the same compound, in data set [3], the “Selectivity Index” value is 0.48.

Consider `O=C1C=C[C@@H](OCC2CC2)O[C@@H]1CO`, for which it took 25 µg/mL (≈ 126 µM) to inhibit growth in data set [1] (MIC).

For `CC(C)CCO[C@@H]1C=C[C@H](O)[C@@H](CO)O1`, the outcome in data set [4] was inactive.

Consider `CC(C)CO[C@@H]1C=CC(=O)[C@@H](COC(=O)C(C)(C)C)O1`, for which, in data set [2], it took 28.2 µM to reach half-maximal cytotoxicity (CC50 at 24 h). In data set [1], the MIC stood at 3.12 µg/mL (≈ 11 µM). In addition, the “Selectivity Index” value in data set [3] worked out at 2.56.

In data set [1], `CC(C)(C)O[C@@H]1C=CC(=O)[C@@H](COC(=O)C(C)(C)C)O1` showed an MIC of 6.25 µg/mL (≈ 22 µM).

In data set [1], `CCCCCCCCCCO[C@@H]1C=C([C@H](O)c2ccc([N+](=O)[O-])cc2)C(=O)[C@@H](COC(C)=O)O1` showed an MIC of 25 µg/mL (≈ 52.4 µM).

For the compound `CC(=O)OC[C@H]1O[C@H](OCCC(C)C)C=C([C@H](O)c2ccc([N+](=O)[O-])cc2)C1=O`, in data set [2], it took 14.3 µM to reach half-maximal cytotoxicity (CC50 at 24 h). Moreover, in data set [1], 3.12 µg/mL (≈ 7.67 µM) was the least that counted as inhibitory (MIC). Further, the “Selectivity Index” value in data set [3] stood at 1.8.

For the compound `CO[C@@H]1C=CC(=O)[C@@H](CO)O1`, in data set [1], inhibition of growth (MIC) required 25 µg/mL (≈ 158 µM).

`CC(C)(C)O[C@@H]1C=CC(=O)[C@@H](CO)O1`: the MIC in data set [1] was 25 µg/mL (≈ 125 µM).

The compound `CO[C@@H]1C=CC(=O)[C@@H](COC(=O)C(C)(C)C)O1` yielded an MIC in data set [1] of 6.25 µg/mL (≈ 25.8 µM).

In data set [1], `CCCCCCCCCCO[C@@H]1C=CC(=O)[C@@H](COC(C)=O)O1` registered an MIC of 6.25 µg/mL (≈ 19.1 µM).

Regarding `CC(=O)OCC1=C[C@@H](OCCC(C)C)O[C@H](COC(=O)C(C)(C)C)C1=O`, the outcome in data set [4] was inactive.

For `CCCCCCCCCCO[C@@H]1C=CC(=O)[C@@H](CO)O1`, 12.5 µg/mL (≈ 44 µM) was the least that counted as inhibitory in data set [1] (MIC).

For `Cc1ccc(S(=O)(=O)OC[C@H]2O[C@H](OC(C)C)C=C([C@H](O)c3ccc([N+](=O)[O-])cc3)C2=O)cc1`, in data set [1], the MIC stood at 6.25 µg/mL (≈ 12.7 µM).

As to `CCCCCCCCCCO[C@@H]1C=CC(=O)[C@@H](COC(=O)C(C)(C)C)O1`, the MIC in data set [1] amounted to 12.5 µg/mL (≈ 33.9 µM).

Take `CC(C)O[C@@H]1C=C(CO)C(=O)[C@@H](COC(=O)C(C)(C)C)O1`: 25 µg/mL (≈ 83.2 µM) was the least that counted as inhibitory in data set [1] (MIC).

Consider `Cc1ccc(S(=O)(=O)OC[C@H]2O[C@H](OC(C)C)C=CC2=O)cc1`, for which the CC50 at 24 h in data set [2] came out at 13.4 µM. The same compound had an MIC in data set [1] of 3.12 µg/mL (≈ 9.18 µM). Further, the “Selectivity Index” value in data set [3] came to 1.4.

On to `CC(=O)OC[C@H]1O[C@H](OCCC(C)C)C=CC1=O`, for which, in data set [2], the midpoint of cytotoxicity, the CC50 at 24 h, lay at 19.8 µM. This compound also had a minimum inhibitory concentration (MIC) in data set [1] of 0.78 µg/mL (≈ 3.04 µM). In data set [3], the “Selectivity Index” value is reported as 6.6.

`CO[C@@H]1C=CC(=O)[C@@H](COC(C)=O)O1` came in with an MIC in data set [1] of 6.25 µg/mL (≈ 31.2 µM).

Compound `CC(=O)OC[C@H]1O[C@H](OC(C)C)C=CC1=O` gave a CC50 at 24 h in data set [2] of 104 µM. The same compound yielded an MIC in data set [1] of 3.12 µg/mL (≈ 13.7 µM). Also, the “Selectivity Index” value in data set [3] was found to be 7.6.

As to `CCCCCCCCCCO[C@@H]1C=C[C@H](O)[C@@H](CO)O1`, the outcome in data set [4] was inactive.

In turn, `CC(C)CCO[C@@H]1C=C(CO)C(=O)[C@@H](COC(=O)C(C)(C)C)O1` displayed an MIC in data set [1] of 25 µg/mL (≈ 76.1 µM).

Consider `CC(C)CCO[C@H]1O[C@H](COC(=O)C(C)(C)C)C(=O)[C@@H]2O[C@H]12`, for which the lowest concentration to inhibit growth in data set [1] (MIC) was 12.5 µg/mL (≈ 39.8 µM).

`CC(C)O[C@@H]1C=CC(=O)[C@@H](COC(=O)C(C)(C)C)O1` registered a CC50 at 24 h in data set [2] of 12.5 µM. This compound also yielded an MIC in data set [1] of 3.12 µg/mL (≈ 11.6 µM). Moreover, the “Selectivity Index” value in data set [3] is listed as 1.09.

`CC(C)O[C@@H]1C=CC(=O)[C@@H](CO)O1`: the MIC in data set [1] was found to be 25 µg/mL (≈ 134 µM).

On to `CC(C)CCO[C@@H]1C=CC(=O)[C@@H](COC(=O)C(C)(C)C)O1`, for which the Growth_index in data set [5] and in data set [7] was 10 in each case. Further, the CC50 at 24 h in data set [2] stood at 36 µM. For the same compound, the MIC in data set [6] and in data set [1] was 0.78 µg/mL (≈ 2.61 µM) in each case. Moreover, the “Selectivity Index” value in data set [3] is reported as 13.5.

On to `CC(C)O[C@@H]1C=C([C@H](O)c2ccc(C#N)cc2)C(=O)[C@@H](COC(=O)C(C)(C)C)O1`, for which, in data set [1], the MIC was determined as 6.25 µg/mL (≈ 15.6 µM).

`CC(C)CCO[C@@H]1C=C([C@H](O)c2ccc([N+](=O)[O-])cc2[N+](=O)[O-])C(=O)[C@@H](COC(=O)C(C)(C)C)O1` yielded an MIC in data set [1] of 6.25 µg/mL (≈ 12.6 µM).

Compound `CCCCO[C@@H]1C=CC(=O)[C@@H](COC(=O)C(C)(C)C)O1` gave a half-maximal cytotoxic concentration (CC50) at 24 h in data set [2] of 42.5 µM. Also, the MIC in data set [1] came out at 3.12 µg/mL (≈ 11 µM). In addition, the “Selectivity Index” value in data set [3] worked out at 3.85.

`CO[C@@H]1C=C([C@H](O)c2ccc(C#N)cc2)C(=O)[C@@H](COC(=O)C(C)(C)C)O1` returned an MIC in data set [1] of 12.5 µg/mL (≈ 33.5 µM).

The compound `CC(=O)OC[C@H]1O[C@H](OC(C)(C)C)C=CC1=O` registered an MIC in data set [1] of 6.25 µg/mL (≈ 25.8 µM).

For the compound `COc1ccc(O[C@@H]2C=CC(=O)[C@@H](COC(=O)C(C)(C)C)O2)cc1`, the MIC in data set [1] was 6.25 µg/mL (≈ 18.7 µM).

`CC(C)CO[C@@H]1C=C([C@H](O)c2ccc(C#N)cc2)C(=O)[C@@H](COC(=O)C(C)(C)C)O1` showed an MIC in data set [1] of 6.25 µg/mL (≈ 15 µM).

As to `COc1ccc(O[C@@H]2C=CC(=O)[C@@H](CO)O2)cc1`, in data set [8], the result was inactive.

For the compound `CC(=O)OC[C@H]1O[C@H](OCCC(C)C)C=C([C@H](O)c2ccc([N+](=O)[O-])cc2[N+](=O)[O-])C1=O`, the MIC in data set [1] amounted to 6.25 µg/mL (≈ 13.8 µM).

Turning to `CC(C)CCO[C@@H]1C=CC(=O)[C@@H](CC#N)O1`, in data set [1], it took 12.5 µg/mL (≈ 56 µM) to inhibit growth (MIC).
